# DDE Tn7 FP inh – DD(E)-Tn7 binding inhibition, primary FP screen; P02675; FP displacement of FITC-Tn7 peptide from fibrin DD(E); 0% = median of compound wells per plate; inhibition, % at 8.3 µM; actives 0.13% (n = 370,000); AID 720508;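 active means inhibition above the mean of compounds falling within the control limits plus 3 SD of them, cut at about 14% in these data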;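 further: 0% = plate median of compound wells and 100% = 10 µM Aha-Tn7 peptide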
# Target sequence (P02675 whole entry, looked up): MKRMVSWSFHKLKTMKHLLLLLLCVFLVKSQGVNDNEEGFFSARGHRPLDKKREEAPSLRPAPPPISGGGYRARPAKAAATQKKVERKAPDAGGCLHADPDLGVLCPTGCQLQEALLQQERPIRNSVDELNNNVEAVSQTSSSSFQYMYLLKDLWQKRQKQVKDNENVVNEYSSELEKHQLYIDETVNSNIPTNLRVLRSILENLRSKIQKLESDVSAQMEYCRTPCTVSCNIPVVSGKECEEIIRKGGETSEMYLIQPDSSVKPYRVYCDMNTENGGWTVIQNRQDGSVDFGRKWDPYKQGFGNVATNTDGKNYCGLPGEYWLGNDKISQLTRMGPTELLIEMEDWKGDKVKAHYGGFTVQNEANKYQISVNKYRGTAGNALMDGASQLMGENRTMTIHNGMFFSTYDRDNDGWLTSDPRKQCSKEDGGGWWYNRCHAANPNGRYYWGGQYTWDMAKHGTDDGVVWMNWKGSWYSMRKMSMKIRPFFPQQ
#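 Test system – human fibrin DD(E) · Times – 10 min preincubation, 3 h with tracer, room temperature · Detection – fluorescence polarization of the labelled Tn7 tracer · Measure – percent inhibition normalized to high-control wells · Benchmarks – high control wells with 10 µM unlabelled Aha-Tn7 peptide (full inhibition) · Repeats – singlicate testing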
# CRFBP-R2 block – blocks CRF-induced signaling of the CRF-BP/CRF-R2 complex. actives 0.59% (n = 350,000). inhibition, % at 11.8 µM. HEK293 CRF-R2/CRF-BP, CRF-induced calcium fluorescence;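 active means inhibition of the ligand-induced calcium signal above about 50% at the single tested concentration, limit read from the data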
# CRFR2-BP ag – agonists of human CRF-binding protein/CRF-R2 receptor complex; HEK293 CRF-R2/CRF-BP, calcium dye fluorescence (FLIPR); percent of saturating CRF peptide response; activation, % at 13.2 µM; actives 0.46% (n = 350,000);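 active means activation of at least 50%, plus an integration ratio under a set limit after plate pattern correction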;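 further: plate controls were neutral control wells without compound for no effect and CRF at EC100 for full effect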
# DDE Tn6 FP inh – inhibitors of Tn6 peptide binding to human fibrin DD(E). P02675. Fibrin DD(E) TRITC-Tn6 fluorescence polarization displacement. actives 0.21% (n = 370,000). inhibition, % at 8.3 µM;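 active means inhibition above a per-campaign cutoff: mean of compounds within control limits plus 3 SD, cut at about 15% in these data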;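 further: 0% = median of all compound wells on the plate and 100% = blocking peptide control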
# * = called active by the depositor; / = no result shown. In the library only some 1.3% were active in any assay of this set; here they are far more common.
SMILES,DDE Tn7 FP inh,CRFBP-R2 block,CRFR2-BP ag,DDE Tn6 FP inh
Cc1ccc(C(=O)C2CCN(CC(=O)N(C)C3CCCCC3)CC2)cc1,3,/,/,-4
COc1ccc(C2C(C(=O)N3CCN(c4ccccc4Cl)CC3)CC(=O)N2c2ccc(OC)cc2)cc1 (stereo not given),1,/,/,4
CCNc1cccc2c1C(=O)N(C)C2=O,7,-29,50,8
COc1c(F)c(F)c(C(=O)Nc2ccc(-c3nc4ccccc4[nH]3)cc2)c(F)c1F,-2,0,2,0
COC(=O)c1cc(S(=O)(=O)N2CCN(c3ccccc3Cl)CC2)cn1C,1,/,/,-1
COC(=O)[C@]12C[C@H](CC(=O)NCCCCc3ccccc3)C(=O)N(CCC3=CCCCC3)C1=C[C@H](C(C)C)O[C@@H]2C1CC1,-2,/,/,5
O=S(=O)(Nc1ccc(Cc2ccncc2)cc1)c1cccs1,5,-2,1,7
Cc1nn2c(N)c(-c3ccccc3)cnc2c1-c1ccc(Cl)cc1,-7,54*,1,-3
Cc1ccc(S(=O)(=O)NCC(=O)N2CCN(c3ccccn3)CC2)cc1C,-1,/,/,7
C=CCOc1cccc(CNc2ccc3[nH]c(=O)[nH]c3c2)c1,2,91*,0,1
CCOC(=O)C1CCCN(C(=O)COC(=O)c2cccs2)C1 (stereo not given),-2,95*,-2,8
COC(=O)[C@]12CCCCC=C1N(Cc1ccc(OC)cc1)C(=O)[C@@H]2CC(=O)NCc1ccccc1,-10,/,/,-7
Cc1noc(/C=C/N(C)C)c1S(=O)(=O)N1CCC(C(=O)Nc2ccc(Cl)cc2)CC1,-1,90*,-1,-15
CCOC(=O)CC[C@@]1(C(=O)OCC)C[C@@H](CC(=O)NCc2ccc(C)o2)C(=O)N2CCCC=C21,-4,/,/,8
O=[N+]([O-])c1ccc(Sc2ccccc2)nc1,1,54*,-6,-1
CCCCNC(=O)C[C@H]1C[C@@]2(C(=O)OC)C(=C[C@H](C3CCCC3)O[C@@H]2C)N(Cc2ccc(Cl)cc2Cl)C1=O,-4,/,/,7
CC(C)Cn1c(SCC(=O)N2CCc3ccccc3C2)nc2cc(Cl)ccc2c1=O,4,118*,-1,-2
CCCCOc1ccc(C(=O)n2ccc3ccc(-c4ccc5ccn(Cc6cccc(C(=O)OC)c6)c5c4)cc32)cc1,9,/,/,-1
N#CC(C#N)=C(Nc1ccc(F)cc1)SCc1cccc(F)c1,-2,94*,105*,-2
CCOC(=O)c1c(-c2ccc(OC)cc2)csc1NC(=O)CNCc1ccco1,/,78*,3,/
O=c1ccc2cc3c4c(c2o1)CCCN4CCC3,23*,-10,20,7
c1ccc(C(c2nnnn2Cc2cccs2)N2CCN(C3CCCC3)CC2)cc1 (stereo not given),3,65*,-3,5
COc1ccc(N(CC(=O)NCCc2ccc(OC)c(OC)c2)S(=O)(=O)c2c(C)noc2C)cc1,5,108*,-1,5
N#CCC[C@H]1CC[C@]2(CCCN(C(=O)c3ccc4ccccc4n3)C2)O1,1,/,/,2
COCc1ccc(CN2CCC(C(=O)Nc3cccc(-c4cscn4)c3)CC2)o1,-6,90*,2,10
SMILES,DDE Tn7 FP inh,CRFBP-R2 block,CRFR2-BP ag,DDE Tn6 FP inh
CCN1/C(=C/C=C/c2oc3ccc4ccccc4c3[n+]2CC)Oc2ccc3ccccc3c21,/,-219,153*,/
COc1ccc2c(c1OC)C(=O)OC2,2,0,-1,-8
COc1cc(/C=C2\Oc3cc(O)ccc3C2=O)ccc1O,-3,-58,71*,-2
Cc1nn(C(=O)c2c(-c3ccccc3)noc2C)c(C)c1N=Nc1cc(C(F)(F)F)cc(C(F)(F)F)c1,-2,53*,5,0
Cc1ccc(SCC(=O)Nc2cc([N+](=O)[O-])ccc2O)cc1,3,92*,80*,1
CCCn1c(C)c(CC(=O)Nc2ccc(N(C)c3ccccn3)cc2)c2ccccc21,0,/,/,3
CC(=O)Nc1sc(N/N=C/c2ccccc2)nc1-c1ccc(C)cc1,8,6,0,2
CSc1ccc(/C=C/C(=O)N2CCN(c3ccccn3)CC2)cc1,0,92*,-3,6
COc1ccc(C(=O)NC2CC(C)(C)Cc3c2cnn3-c2ccccc2)cc1OC (stereo not given),-4,-4,1,4
O=C(CCc1c[nH]c2ccccc12)Nc1ccc(Nc2ccccc2)cc1,-2,/,/,-5
